Reference: ChEMBL document CHEMBL4823286, “Synthesis and evaluation of novel 2,4-diaminopyrimidines bearing a sulfoxide moiety as anaplastic lymphoma kinase (ALK) inhibition agents” (Bioorg Med Chem Lett, 2021)
The source made the active and inactive calls. No cut-off for these calls is given here.

Experiments:
[1] = system: NCI-H2228; test: Induction of apoptosis in human NCI-H2228 cells assessed as early apoptotic cells at 5 nM measured after 24 hrs by Annexin V-FITC/PI staining based flow cytometry assay (reference value: 2.18%); format: functional
How it was run: (§1)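 After 24 h or 48 h exposure (5, 25, 50 nM; DMSO 0.01% control), NCI-H2228 cells were harvested, double-stained with Annexin V-FITC and PI and run on flow cytometry. Stage percentages quantified by software; three experiments, representative shown.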

[2] = system: NCI-H2228; test: Induction of apoptosis in human NCI-H2228 cells assessed as nuclear pyknosis at 5 to 50 nM measured after 48 hrs by Hoechst 33342 staining based flourescence microscopy method; format: functional, cell-based; settings: dose 5-50 nM
How it was run: (§2)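 Nuclear morphology: NCI-H2228 cells treated 48 h at 5, 25 and 50 nM, stained with Hoechst 33342, imaged on an inverted fluorescence microscope. Performed three times, representative images shown.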

[3] = system: NCI-H2228; test: Induction of apoptosis in human NCI-H2228 cells assessed as viable cells at 50 nM measured after 48 hrs by Annexin V-FITC/PI staining based flow cytometry assay (reference value: 95.3%); format: functional; settings: read-out: Activity; how it was run: as §1
[4] = system: NCI-H2228; test: Cell cycle arrest in human NCI-H2228 cells assessed as accumulation of cells in G1 phase at 20 nM measured after 24 hrs by PI staining based flow cytometry method (reference value: 67.77%); format: functional
How it was run: (§3)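 NCI-H2228 cells exposed to 20 nM for 0, 12, 24 or 48 h, stained with PI and analysed by flow cytometry for G0/G1, S and G2/M fractions. Phase percentages quantified by analysis software; three independent experiments, representative run shown.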

[5] = system: NCI-H2228; test: Induction of apoptosis in human NCI-H2228 cells assessed as late apoptotic cells at 50 nM measured after 24 hrs by Annexin V-FITC/PI staining based flow cytometry assay (reference value: 2.02%); format: functional; how it was run: as §1
[6] = system: NCI-H2228; test: Induction of apoptosis in human NCI-H2228 cells assessed as early apoptotic cells at 5 nM measured after 48 hrs by Annexin V-FITC/PI staining based flow cytometry assay (reference value: 1.58%); format: functional; how it was run: as §1
[7] = system: NCI-H2228; test: Cell cycle arrest in human NCI-H2228 cells assessed as accumulation of cells in G2/M phase at 20 nM measured after 24 hrs by PI staining based flow cytometry method (reference value: 2.23%); format: functional; how it was run: as §3
[8] = system: NCI-H2228; test: Induction of apoptosis in human NCI-H2228 cells assessed as late apoptotic cells at 25 nM measured after 48 hrs by Annexin V-FITC/PI staining based flow cytometry assay (reference value: 0.23%); format: functional; how it was run: as §1
[9] = system: NCI-H2228; test: Induction of apoptosis in human NCI-H2228 cells assessed as necrotic cells at 25 nM measured after 48 hrs by Annexin V-FITC/PI staining based flow cytometry assay (reference value: 2.88%); format: functional; how it was run: as §1
[10] = system: NCI-H2228; test: Inhibition of cell migration in human NCI-H2228 cells assessed as reduction in wound closure at 25 nM measured after 12 to 24 hrs by wound healing assay based phase contrast microscopy method; format: functional; settings: time 12-24 hrs
How it was run: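 Wound-closure migration: NCI-H2228 cells kept in 1640 medium containing compound for 12 h or 24 h, photographed by phase contrast microscopy (4× objective); untreated control for comparison. Three experiments.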

[11] = system: NCI-H2228; test: Induction of apoptosis in human NCI-H2228 cells assessed as late apoptotic cells at 25 nM measured after 24 hrs by Annexin V-FITC/PI staining based flow cytometry assay (reference value: 2.02%); format: functional; how it was run: as §1
[12] = system: NCI-H2228; test: Induction of apoptosis in human NCI-H2228 cells assessed as necrotic cells at 5 nM measured after 48 hrs by Annexin V-FITC/PI staining based flow cytometry assay (reference value: 2.88%); format: functional; how it was run: as §1
[13] = system: NCI-H2228; test: Cell cycle arrest in human NCI-H2228 cells assessed as accumulation of cells in G2/M phase at 20 nM measured after 12 hrs by PI staining based flow cytometry method (reference value: 2.23%); format: functional; how it was run: as §3
[14] = system: NCI-H2228; test: Induction of apoptosis in human NCI-H2228 cells assessed as early apoptotic cells at 50 nM measured after 48 hrs by Annexin V-FITC/PI staining based flow cytometry assay (reference value: 1.58%); format: functional; how it was run: as §1
[15] = system: NCI-H2228; test: Induction of apoptosis in human NCI-H2228 cells assessed as induction of mitochondrial membrane potential collapse at 5 to 50 nM measured after 24 hrs by JC-1 probe based flourescence microscopy; format: functional, cell-based; settings: dose 5-50 nM
How it was run: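 JC-1 read of mitochondrial membrane potential: NCI-H2228 cells given 5, 25 or 50 nM, or DMSO 0.01%, for 24 h, then probe-loaded 30 min and viewed by fluorescence microscopy for red aggregate versus green monomer signal. Three experiments.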

[16] = system: NCI-H2228; test: Induction of apoptosis in human NCI-H2228 cells assessed as early apoptotic cells at 25 nM measured after 24 hrs by Annexin V-FITC/PI staining based flow cytometry assay (reference value: 2.18%); format: functional; how it was run: as §1
[17] = system: NCI-H2228; test: Cell cycle arrest in human NCI-H2228 cells assessed as accumulation of cells in S phase at 20 nM measured after 24 hrs by PI staining based flow cytometry method (reference value: 30%); format: functional; how it was run: as §3
[18] = system: NCI-H2228; test: Induction of apoptosis in human NCI-H2228 cells assessed as early apoptotic cells at 25 nM measured after 48 hrs by Annexin V-FITC/PI staining based flow cytometry assay (reference value: 1.58%); format: functional; how it was run: as §1
[19] = system: NCI-H2228; test: Cell cycle arrest in human NCI-H2228 cells assessed as accumulation of cells in S phase at 20 nM measured after 48 hrs by PI staining based flow cytometry method (reference value: 30%); format: functional; how it was run: as §3
[20] = system: NCI-H2228; test: Induction of apoptosis in human NCI-H2228 cells assessed as late apoptotic cells at 5 nM measured after 24 hrs by Annexin V-FITC/PI staining based flow cytometry assay (reference value: 2.02%); format: functional; how it was run: as §1
[21] = system: NCI-H2228; test: Cell cycle arrest in human NCI-H2228 cells assessed as downregulation of CDK4 protein expression at 20 nM measured after 12 to 48 hrs by western blot assay; format: functional, cell-based; settings: time 12-48 hrs
How it was run: (§4)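 Western blot of cell-cycle regulatory proteins in NCI-H2228 cells held at 20 nM for 0, 12, 24 or 48 h. Performed three times, representative blot shown.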

[22] = system: NCI-H2228; test: Induction of apoptosis in human NCI-H2228 cells assessed as late apoptotic cells at 5 nM measured after 48 hrs by Annexin V-FITC/PI staining based flow cytometry assay (reference value: 0.23%); format: functional; how it was run: as §1
[23] = system: NCI-H2228; test: Induction of apoptosis in human NCI-H2228 cells assessed as late apoptotic cells at 50 nM measured after 48 hrs by Annexin V-FITC/PI staining based flow cytometry assay (reference value: 0.23%); format: functional; how it was run: as §1
[24] = system: NCI-H2228; test: Induction of apoptosis in human NCI-H2228 cells assessed as viable cells at 50 nM measured after 24 hrs by Annexin V-FITC/PI staining based flow cytometry assay (reference value: 95.6%); format: functional; settings: read-out: Activity; how it was run: as §1
[25] = system: NCI-H2228; test: Induction of apoptosis in human NCI-H2228 cells assessed as necrotic cells at 50 nM measured after 48 hrs by Annexin V-FITC/PI staining based flow cytometry assay (reference value: 2.88%); format: functional; how it was run: as §1
[26] = system: NCI-H2228; test: Cell cycle arrest in human NCI-H2228 cells assessed as accumulation of cells in G2/M phase at 20 nM measured after 48 hrs by PI staining based flow cytometry method (reference value: 2.23%); format: functional; how it was run: as §3
[27] = system: NCI-H2228; test: Induction of apoptosis in human NCI-H2228 cells assessed as viable cells at 5 nM measured after 24 hrs by Annexin V-FITC.PI staining based flow cytometry assay (reference value: 95.6%); format: functional; settings: read-out: Activity; how it was run: as §1
[28] = system: NCI-H2228; test: Induction of apoptosis in human NCI-H2228 cells assessed as viable cells at 25 nM measured after 48 hrs by Annexin V-FITC/PI staining based flow cytometry assay (reference value: 95.3%); format: functional; settings: read-out: Activity; how it was run: as §1
[29] = system: NCI-H2228; test: Induction of apoptosis in human NCI-H2228 cells assessed as viable cells at 25 nM measured after 24 hrs by Annexin V-FITC/PI staining based flow cytometry assay (reference value: 95.6%); format: functional; settings: read-out: Activity; how it was run: as §1
[30] = system: BaF3; test: Antiproliferative activity against mouse BaF3 cells overexpressing ALK assessed as inhibition of cell proliferation measured by CCK8 assay; format: functional, cell-based
How it was run: (§5)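 Cell proliferation inhibition; IC50 given as mean ± SD of three independent experiments.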

[31] = system: NCI-H2228; test: Induction of apoptosis in human NCI-H2228 cells assessed as viable cells at 5 nM measured after 48 hrs by Annexin V-FITC/PI staining based flow cytometry assay (reference value: 95.3%); format: functional; settings: read-out: Activity; how it was run: as §1
[32] = system: NCI-H2228; test: Induction of apoptosis in human NCI-H2228 cells assessed as necrotic cells at 25 nM measured after 24 hrs by Annexin V-FITC/PI staining based flow cytometry assay (reference value: 0.21%); format: functional; how it was run: as §1
[33] = system: NCI-H2228; test: Cell cycle arrest in human NCI-H2228 cells assessed as accumulation of cells in S phase at 20 nM measured after 12 hrs by PI staining based flow cytometry method (reference value: 30%); format: functional; how it was run: as §3
[34] = system: NCI-H2228; test: Induction of apoptosis in human NCI-H2228 cells assessed as necrotic cells at 5 nM measured after 24 hrs by Annexin V-FITC/PI staining based flow cytometry assay (reference value: 0.21%); format: functional; how it was run: as §1
[35] = system: NCI-H2228; test: Induction of apoptosis in human NCI-H2228 cells assessed as nuclear fragmentation at 5 to 50 nM measured after 48 hrs by Hoechst 33342 staining based flourescence microscopy method; format: functional, cell-based; settings: dose 5-50 nM; how it was run: as §2
[36] = system: NCI-H2228; test: Induction of apoptosis in human NCI-H2228 cells assessed as necrotic cells at 50 nM measured after 24 hrs by Annexin V-FITC/PI staining based flow cytometry assay (reference value: 0.21%); format: functional; how it was run: as §1
[37] = system: NCI-H2228; test: Cell cycle arrest in human NCI-H2228 cells assessed as accumulation of cells in G1 phase at 20 nM measured after 12 hrs by PI staining based flow cytometry method (reference value: 67.77%); format: functional; how it was run: as §3
[38] = system: NCI-H2228; test: Induction of apoptosis in human NCI-H2228 cells assessed as early apoptotic cells at 50 nM measured after 24 hrs by Annexin V-FITC/PI staining based flow cytometry assay (reference value: 2.18%); format: functional; how it was run: as §1
[39] = system: NCI-H2228; test: Cell cycle arrest in human NCI-H2228 cells assessed as accumulation of cells in G1 phase at 20 nM measured after 48 hrs by PI staining based flow cytometry method (reference value: 67.77%); format: functional; how it was run: as §3
[40] = system: NCI-H2228; test: Antiproliferative activity against human NCI-H2228 cells assessed as inhibition of cell proliferation measured by CCK8 assay; format: functional, cell-based; how it was run: as §5
[41] = system: NCI-H2228; test: Cell cycle arrest in human NCI-H2228 cells assessed as downregulation of Cyclin D1 protein expression at 20 nM measured after 12 to 48 hrs by western blot assay; format: functional, cell-based; settings: time 12-48 hrs; how it was run: as §4

What does the source list for `CCC(=O)Nc1cc(Nc2ncc(Cl)c(Nc3ccc(F)cc3[S+]([O-])CC)n2)c(OC)cc1N1CCN(C)CC1` (stereo not drawn)?
Activity [1]: 9.56%; Activity [2]: Active; viability at 0.05 µM [3]: 10.1%; Activity [4]: 82.13%; Activity [5]: 5.14%; Activity [6]: 8.19%; Activity [7]: 7.16%; Activity [8]: 37.1%; Activity [9]: 0.22%; Activity [10]: Active; Activity [11]: 9.63%; Activity [12]: 0.69%; Activity [13]: 8.55%; Activity [14]: 7.9%; Activity [15]: Active; Activity [16]: 13.9%; Activity [17]: 10.21%; Activity [18]: 19.9%; Activity [19]: 10.1%; Activity [20]: 7.02%; Activity [21]: Active; Activity [22]: 14.1%; Activity [23]: 77.5%; viability at 0.05 µM [24]: 76.1%; Activity [25]: 4.55%; Activity [26]: 3.41%; viability at 0.005 µM [27]: 83.2%; viability at 0.025 µM [28]: 42.8%; viability at 0.025 µM [29]: 76.3%; IC50 [30]: 8.11 nM; viability at 0.005 µM [31]: 77%; Activity [32]: 0.17%; Activity [33]: 20.22%; Activity [34]: 0.17%; Activity [35]: Active; Activity [36]: 0.47%; Activity [37]: 71.23%; Activity [38]: 18.3%; Activity [39]: 86.49%; IC50 [40]: 24.4 nM; Activity [41]: Active

Which results are given for `CCC(=O)Nc1cc(Nc2ncc(Cl)c(Nc3ccc(F)cc3[S+]([O-])CC)n2)c(OC)cc1N(C)CCN(C)C` (stereo not drawn)?
IC50 [30]: 47.2 nM; IC50 [40]: 48.1 nM
